From PubChem
NF-kB neuron act: activators of NF-kB expression in neurons, primary screen, cell-based, HTS; fold change at 12.5 µM; human neuronal cells, NF-kB reporter expression; hits give high values; AID 1239, 2008; actives 1.6% (n = 190,000); in the data active = fold change above about 3.3
APP 5'UTR act: activators of APP 5'UTR luciferase reporter, primary screen, SH-SY5Y cells; actives 1% (n = 190,000); activation, % at 2 µM; SH-SY5Y APP 5'UTR luciferase reporter, luminescence; zero percent = DMSO vehicle wells;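 active = activation above a set limit, based on mean plus 3 SD of controls, cut at about 140% in these data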
STAT1 blocker: STAT1 signaling inhibitors, primary screen, cell-based, HTS, luciferase reporter; inhibition, % at 5.5 µM; actives 0.35% (n = 200,000); NIH 3T3 STAT1-luciferase reporter, IFN-gamma, luminescence; AID 920, 2007;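 active = inhibition above a set limit, the mean inhibition across all tested compounds plus 3 SD, cut at about 34% in these data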;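 note: 0% = IFN-gamma with DMSO and 100% = IFN-gamma with 300 µM nifuroxazide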
STAT3 activator: IL-6 driven STAT3 reporter potentiators, primary screen, U3A cells, luciferase, luminescence, MLSCN library; IL-6 STAT3-luciferase reporter; 100% = signal with IL-6 EC80 alone; activation (% of control), % at 5.6 µM; actives 0.91% (n = 190,000); AID 871, 2007;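 active = activation above the screen-wide mean of compound activation plus 3 SD, cut at about 130% in these data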;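 note: 0% = background luminescence of wells with medium and substrate only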
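System – human U3A cells carrying STAT3-luciferase construct · Probe or stimulus – Interleukin-6, 33 ng/mL · Schedule – compound 1 h, then IL-6 6 h at 37 °C · Signal – luminescence from STAT3-driven luciferase reporter · Evaluation – percent of IL-6-only median luminescence · Benchmarks – IL-6-only high control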
STAT1 act: STAT1 signaling activators, primary screen, cell-based, HTS, luciferase reporter; NIH 3T3 STAT1-luciferase reporter, IFN-gamma, luminescence; 100% = IFN-gamma alone, no compound; activation (% of control), % at 5.5 µM; actives 2.6% (n = 200,000);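 active = activation above the screen-wide mean activation plus 3 SD, cut at about 130% in these data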;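 note: raw ratio to IFN-gamma control signal so 100% means no change and 0% no light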
STAT3 inh-1: IL-6 driven STAT3 reporter inhibitors, primary screen, U3A cells, luciferase, luminescence, MLSCN library | IL-6 STAT3-luciferase reporter; host cell line lacks STAT1 | inhibition, % at 5.5 µM | actives 0.89% (n = 190,000) | AID 862, 2007;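 active = inhibition above the mean inhibition across all screened compounds plus 3 SD, cut at about 44% in these data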;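 note: 0% = DMSO only wells and 100% = 100 µM nifuroxazide control wells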
STAT3 inh-2: STAT3 reporter inhibitors, retest of hits, confirmation, U3A cells, luciferase, luminescence | inhibition, % at 5.7 µM | actives 45% (n = 1,200) | IL-6 STAT3 luciferase reporter; cell line lacks STAT1 | shares compounds with STAT3 inh-1 | AID 1265, 2008;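 active = inhibition above the hit cutoff computed for the primary STAT3 screen, cut at about 44% in these data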;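 note: 0% = IL-6 plus DMSO and 100% = IL-6 plus nifuroxazide control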
NFkB inh STAT3ct: NF-kB reporter inhibitors in human cells, confirmation, counter-screen for STAT3 inhibitor project, cell-based, HEK293T, luciferase, TNF-alpha stimulus | shares compounds with STAT3 inh-1 | TNF-alpha induced | inhibition, % at 5.7 µM | actives 36% (n = 1,200);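 active = inhibition above the mean of solvent-only control wells plus 3 SD, cutoff set per campaign, cut at about 13% in these data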;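 note: 0% = TNF-alpha with DMSO and 100% = TNF-alpha with MG high control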
STAT1 inh STAT3c: STAT1 reporter inhibitors, IFN-gamma induced, confirmation, counter-screen for STAT3 inhibitor project, cell-based, NIH 3T3, luciferase luminescence; actives 27% (n = 1,200); inhibition, % at 5.7 µM; shares compounds with STAT3 inh-1; NIH 3T3 STAT1-luciferase reporter;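 active = inhibition above the mean plus 3 SD of solvent-only control wells, limit set per screening run, cut at about 16% in these data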;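 note: 0% = DMSO with IFN-gamma and 100% = nifuroxazide control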
* marks the source's active call; other numbers are inactive results; x = no result shown. An excerpt weighted towards active compounds, which were near 4.9% of everything screened.

SMILES | NF-kB neuron act | APP 5'UTR act | STAT1 blocker | STAT3 activator | STAT1 act | STAT3 inh-1 | STAT3 inh-2 | NFkB inh STAT3ct | STAT1 inh STAT3c
NC(=O)c1ccc(-c2ncc(-c3ccccc3)o2)cc1 | 12* | 126 | 32 | 55 | 71 | 54* | 2 | 20* | -44
O=C(C1CCC(C(=O)N2CCc3ccccc32)CC1)N1CCc2ccccc21 (stereo not drawn) | 1.2 | -16 | 4 | 95 | 97 | 11 | x | x | x
CC(C)C(=O)Nc1ccc2nn(-c3ccccc3)nc2c1 | 1.1 | 234* | -19 | 63 | 116 | 48* | 15 | -34 | -155
C/C(=N/NC(=O)c1cccs1)c1c(C)[nH]n(-c2nc3ccccc3s2)c1=O | 2 | 87 | -4 | 53 | 103 | 56* | 6 | 3 | -4
O=C(NCc1ccc(F)cc1)C1CCN(c2cnccn2)CC1 | 1.1 | -2 | -2 | 103 | 100 | -1 | x | x | x
O=C(Nc1ccn(Cc2ccccc2F)n1)c1ccc(COc2ccccc2Cl)cc1 | 0.65 | -13 | -3 | 64 | 102 | 46* | 46* | 7 | 5
CCCCn1c2ccc(F)cc2c2nnc(NN)nc21 | 0.98 | -13 | 0 | 106 | 100 | -1 | x | x | x
CC(C)Nc1ncnc2c1cnn2-c1ccc(Cl)cc1 | 1.1 | 155* | 5 | 55 | 93 | 55* | 16 | -31 | -186
c1ccc2oc(C3=NNC(=NC4CC4)SC3)cc2c1 | 2.4 | x | -19 | 51 | 117 | 57* | 23 | -19 | -54
Cc1cc(-c2ccccc2)n2ncc(-c3ccccc3)c2n1 | 1.4 | 166* | -49 | 60 | 143* | 50* | 0 | -15 | -134
O=c1[nH]c(N2CCOCC2)nc2c1CCCC2 | 1.3 | 23 | 7 | 21 | 94 | 97* | 2 | -7 | -6
COc1ccc2nc(NC(=O)CCN3C(=S)NC(C)(C)CC3C)sc2c1 (stereo not drawn) | 1 | 36 | -3 | 97 | 103 | 1 | x | x | x
Cc1sc(=NC(=O)c2ccco2)n(C)c1-c1ccc(F)cc1 | 3 | 126 | -30 | 86 | 127 | 26 | x | x | x
CCc1nnc(NC(=O)c2ccc(OC)cc2OC)s1 | 2.2 | 111 | -47 | 57 | 143* | 49* | 13 | -28 | -118
COc1cccc(NC(=O)Nc2nccc(C)n2)c1 | 4.1* | 109 | 33 | 42 | 69 | 71* | 37 | 3 | -58
COc1ccc(/C=N/Nc2nncc3ccccc23)cc1 | 3.1 | 188* | -22 | 45 | 120 | 64* | 71* | 51* | 33*
O=C(CN1CCC(c2nc3ccccc3s2)CC1)NCc1cccs1 | 1.1 | -2 | 12 | 66 | 89 | 46* | 28 | -1 | -1
CCCCCn1c(=O)[nH]c2cc(C(=O)N3CCN(Cc4ccc5c(c4)OCO5)CC3)ccc2c1=O | 0.62 | 0 | 15 | 28 | 86 | 87* | 88* | 42* | 23*
Cc1cc(C)nc(Nc2n[nH]c(-c3ccc(C(C)(C)C)cc3)n2)n1 | 1.3 | 56 | -18 | 64 | 115 | 47* | 36 | -16 | -29
CCCn1nnc(NC(=O)c2cc3ccccc3o2)n1 | 2.8 | 98 | -27 | 100 | 125 | 5 | x | x | x
O=C(NC1=NC2CCCCC2N1)c1ccccc1 (stereo not drawn) | 2.6 | 39 | -16 | 61 | 114 | 49* | 22 | -18 | -59
O=C(CCSCCc1ccccn1)Nc1ccc(Br)cn1 | 1.1 | x | 0 | 93 | 100 | 15 | x | x | x
C=CCNS(=O)(=O)CC12CCC(CC1=O)C2(C)C (stereo not drawn) | 1.4 | -9 | -12 | 105 | 111 | 0 | x | x | x
CCn1cc([N+](=O)[O-])c(C(=O)Nc2nc(-c3ccc(C)c(C)c3)c(C)s2)n1 | 0.96 | 11 | -3 | 63 | 102 | 45* | 42 | -9 | 1
COc1ccc(CCN(Cc2cc3ccc(C)cc3n3nnnc23)C(C)=O)cc1OC | 0.97 | -23 | -4 | 106 | 104 | 2 | x | x | x
SMILES | NF-kB neuron act | APP 5'UTR act | STAT1 blocker | STAT3 activator | STAT1 act | STAT3 inh-1 | STAT3 inh-2 | NFkB inh STAT3ct | STAT1 inh STAT3c
COc1cccc(/C=C/C(=O)Nc2ccc3c(c2)OCCO3)c1OC | 8.6* | 205* | 25 | 47 | 76 | 66* | 12 | -20 | -110
Cc1ccc(Nc2nc(N)nc(CSCCO)n2)cc1 | 2.1 | 57 | -24 | 119 | 121 | -20 | x | x | x
CC(=O)Nc1ccc(SCC(=O)c2cc(C)n(-c3ccccc3F)c2C)cc1 | 0.51 | 78 | -51 | 55 | 145* | 54* | 22 | -40 | -115
Cc1ccc(C)c(S(=O)(=O)N2CCCOC2CNC(=O)C(=O)NCc2ccncc2)c1 (stereo not drawn) | 1 | -9 | -1 | 96 | 101 | 6 | x | x | x
COc1ccc(/C=C2/SC(=S)N(CCC(=O)O)C2=O)cc1 | 0.49 | -50 | 17 | 52 | 84 | 57* | 57* | 32* | 12
Cc1nc2sc(-c3ccccc3)cc2c(=O)[nH]1 | 3.5* | 157* | 25 | 45 | 77 | 69* | 35 | -1 | -42
Nc1ccc(-c2cnc(-c3ccc(N)cc3)nc2)cc1 | 4.8* | 126 | -40 | 59 | 137* | 49* | 5 | -33 | -106
COc1cc([N+](=O)[O-])c(C(=O)N2CCOCC2)c([N+](=O)[O-])c1 | 1.1 | 6 | 11 | 95 | 92 | 3 | x | x | x
Cc1ccc(NC(=O)COc2ccc(Br)cc2CO)cc1 | 1.4 | -3 | -16 | 90 | 110 | 13 | x | x | x
COc1ccc(N(C)S(=O)(=O)c2cccc(C(=O)OCC(=O)Nc3sc4c(c3C#N)CCCCC4)c2)cc1 | 1.3 | 12 | 14 | 94 | 87 | 5 | x | x | x
C=CCNC(=O)c1cc2c(C(F)(F)F)nn(C)c2s1 | 1.1 | -6 | 3 | 94 | 97 | 13 | x | x | x
Cc1ncoc1C(=O)N1CCc2c([nH]c3ccccc23)C1c1ccccc1F (stereo not drawn) | 1.3 | -8 | 8 | 130 | 91 | -33 | x | x | x
